Results taken from article PMC7227796 (ACS chemical neuroscience, 2020).

Experiments:
[1] = target: native AMPA receptors; test: Radioligand binding at native AMPA receptors; conditions: rat synaptosomes, [3H]AMPA; for IC50: read-out: AMPA IC50, native iGluRs (synaptosomes)
Procedure, shortened: (§1)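 Rat cortical synaptosomal membranes were labelled with 5 nM [3H]AMPA (AMPA), 5 nM [3H]KA (KA) or [3H]CGP39653 (NMDA). Test compound was run at 12–16 concentrations in triplicate, with three to six independent experiments. Cpm were fitted by nonlinear regression. Values are reported as pIC50 for AMPA and KA and as pKi for NMDA, each as mean with SEM.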

[2] = target: native KA receptors; test: Radioligand binding at native KA receptors; conditions: rat synaptosomes, [3H]KA
Procedure, shortened: as §1

[3] = target: native NMDA receptors; test: Radioligand binding at native NMDA receptors; design: species or system rat; conditions: rat synaptosomes, [3H]CGP-39653; for Ki: read-out: NMDA Ki, native iGluRs (synaptosomes)
Procedure, shortened: as §1

[4] = target: GluA1 (Rattus norvegicus, UniProt P19490); test: Radioligand binding at recombinant homomeric GluA1
Procedure, shortened: (§2)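 Membranes from sf9 cells expressing rat homomeric GluA1 or GluA2 were incubated with [3H]-(S)-AMPA and test compound for 2 h at 4 °C. Buffer was 50 mM Tris-HCl, 0.1 M KSCN, 2.5 mM CaCl2, pH 7.2. Samples were filtered on GF/C, washed twice with ice-cold buffer and counted by scintillation. Competition curves used 12–16 concentrations in triplicate. Ki came from a one-site fit and nH from a four-parameter logistic fit.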

[5] = target: GluA2 (Rattus norvegicus, UniProt P19491); test: Radioligand binding at recombinant homomeric GluA2
Procedure, shortened: as §2

[6] = target: GluK1 (Rattus norvegicus, UniProt P22756); test: Radioligand binding at recombinant homomeric GluK1
Procedure, shortened: (§3)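 Membranes from sf9 cells expressing rat homomeric GluK1, GluK2 or GluK3 were incubated in 50 mM Tris-HCl, pH 7.1, for 2 h at 4 °C. Radioligand was [3H]-(S)-NF608 for GluK1 and [3H]kainic acid for GluK2 and GluK3. Samples were filtered on GF/B, washed twice with ice-cold buffer, dried for 1 h at 70 °C and counted by scintillation. Ki came from 12–16-point triplicate curves. Single-point % specific binding is mean ± SD of three experiments, at 10 μM test compound where stated.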

[7] = target: GluK2 (Rattus norvegicus, UniProt P42260); test: Radioligand binding at recombinant homomeric GluK2
Procedure, shortened: as §3

[8] = target: GluK3 (Rattus norvegicus, UniProt P42264); test: Radioligand binding at recombinant homomeric GluK3
Procedure, shortened: as §3

Chain of GluK3 (P42264 32-919): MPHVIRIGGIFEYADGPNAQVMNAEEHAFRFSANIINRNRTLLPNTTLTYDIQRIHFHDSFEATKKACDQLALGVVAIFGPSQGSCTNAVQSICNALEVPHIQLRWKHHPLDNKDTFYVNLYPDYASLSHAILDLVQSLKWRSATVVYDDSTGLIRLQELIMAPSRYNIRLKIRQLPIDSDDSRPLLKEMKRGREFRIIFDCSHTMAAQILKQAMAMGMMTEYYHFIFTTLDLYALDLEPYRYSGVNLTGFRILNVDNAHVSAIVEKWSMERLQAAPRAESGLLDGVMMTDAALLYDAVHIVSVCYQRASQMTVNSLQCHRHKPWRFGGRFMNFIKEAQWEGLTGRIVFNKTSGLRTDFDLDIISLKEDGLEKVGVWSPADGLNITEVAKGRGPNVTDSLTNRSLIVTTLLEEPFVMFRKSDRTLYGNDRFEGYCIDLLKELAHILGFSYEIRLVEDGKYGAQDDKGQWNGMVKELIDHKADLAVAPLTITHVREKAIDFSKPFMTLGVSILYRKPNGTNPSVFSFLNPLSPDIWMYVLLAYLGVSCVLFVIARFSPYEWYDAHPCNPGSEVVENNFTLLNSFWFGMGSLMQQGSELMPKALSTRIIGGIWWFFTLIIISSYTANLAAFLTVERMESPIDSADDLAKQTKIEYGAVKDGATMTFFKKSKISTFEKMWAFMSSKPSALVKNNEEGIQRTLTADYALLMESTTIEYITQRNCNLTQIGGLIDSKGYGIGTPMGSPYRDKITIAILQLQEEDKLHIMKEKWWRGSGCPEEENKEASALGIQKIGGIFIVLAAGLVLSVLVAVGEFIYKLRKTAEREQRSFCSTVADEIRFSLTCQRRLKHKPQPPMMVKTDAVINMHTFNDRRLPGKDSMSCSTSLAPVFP
Chain of GluK1 (P22756 31-920 isoform P22756-4 limits assumed): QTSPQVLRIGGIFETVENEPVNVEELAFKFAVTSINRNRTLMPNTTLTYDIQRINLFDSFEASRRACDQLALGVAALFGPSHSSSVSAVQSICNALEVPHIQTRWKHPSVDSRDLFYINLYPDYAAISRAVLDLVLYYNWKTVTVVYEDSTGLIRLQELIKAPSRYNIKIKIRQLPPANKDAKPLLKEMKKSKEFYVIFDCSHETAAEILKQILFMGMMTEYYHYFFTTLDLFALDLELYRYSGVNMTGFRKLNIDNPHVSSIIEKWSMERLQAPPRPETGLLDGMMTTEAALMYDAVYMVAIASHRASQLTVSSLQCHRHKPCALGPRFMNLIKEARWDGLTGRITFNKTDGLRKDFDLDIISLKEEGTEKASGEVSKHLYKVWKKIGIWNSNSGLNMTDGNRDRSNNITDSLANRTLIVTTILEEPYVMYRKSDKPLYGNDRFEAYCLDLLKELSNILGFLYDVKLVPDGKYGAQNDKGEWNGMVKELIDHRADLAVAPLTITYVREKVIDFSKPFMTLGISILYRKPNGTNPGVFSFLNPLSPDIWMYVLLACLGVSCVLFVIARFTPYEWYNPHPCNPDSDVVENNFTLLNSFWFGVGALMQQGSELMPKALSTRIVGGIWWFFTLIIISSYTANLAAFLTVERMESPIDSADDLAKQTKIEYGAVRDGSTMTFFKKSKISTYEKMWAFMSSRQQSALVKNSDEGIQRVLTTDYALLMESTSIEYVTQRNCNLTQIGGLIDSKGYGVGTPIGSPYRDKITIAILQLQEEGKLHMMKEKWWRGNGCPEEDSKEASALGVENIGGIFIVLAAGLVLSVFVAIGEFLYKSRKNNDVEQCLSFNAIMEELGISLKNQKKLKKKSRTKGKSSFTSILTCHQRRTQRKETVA
Chain of GluA1 (P19490 19-907): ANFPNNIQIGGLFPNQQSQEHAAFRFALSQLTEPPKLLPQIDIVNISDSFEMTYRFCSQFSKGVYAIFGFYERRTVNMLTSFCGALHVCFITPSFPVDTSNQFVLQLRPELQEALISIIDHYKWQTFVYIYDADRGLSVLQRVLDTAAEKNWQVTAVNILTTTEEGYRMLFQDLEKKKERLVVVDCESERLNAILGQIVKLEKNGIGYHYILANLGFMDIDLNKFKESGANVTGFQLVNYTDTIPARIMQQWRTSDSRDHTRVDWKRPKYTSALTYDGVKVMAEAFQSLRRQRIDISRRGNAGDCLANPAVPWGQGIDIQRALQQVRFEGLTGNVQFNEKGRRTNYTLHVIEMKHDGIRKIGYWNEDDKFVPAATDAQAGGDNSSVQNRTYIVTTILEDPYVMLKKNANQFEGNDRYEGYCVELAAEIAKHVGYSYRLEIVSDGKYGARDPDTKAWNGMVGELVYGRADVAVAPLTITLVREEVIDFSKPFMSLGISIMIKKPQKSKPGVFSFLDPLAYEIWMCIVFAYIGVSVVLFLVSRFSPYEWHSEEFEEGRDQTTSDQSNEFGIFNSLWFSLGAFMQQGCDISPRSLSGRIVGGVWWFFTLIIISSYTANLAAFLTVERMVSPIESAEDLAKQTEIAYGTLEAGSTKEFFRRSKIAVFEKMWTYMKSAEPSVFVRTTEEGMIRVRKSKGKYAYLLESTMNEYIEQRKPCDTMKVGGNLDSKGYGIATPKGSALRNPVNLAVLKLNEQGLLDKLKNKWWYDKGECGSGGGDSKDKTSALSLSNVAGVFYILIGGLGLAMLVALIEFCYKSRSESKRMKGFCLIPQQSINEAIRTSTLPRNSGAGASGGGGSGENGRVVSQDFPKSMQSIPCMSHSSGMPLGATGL
Chain of GluA2 (P19491 22-883): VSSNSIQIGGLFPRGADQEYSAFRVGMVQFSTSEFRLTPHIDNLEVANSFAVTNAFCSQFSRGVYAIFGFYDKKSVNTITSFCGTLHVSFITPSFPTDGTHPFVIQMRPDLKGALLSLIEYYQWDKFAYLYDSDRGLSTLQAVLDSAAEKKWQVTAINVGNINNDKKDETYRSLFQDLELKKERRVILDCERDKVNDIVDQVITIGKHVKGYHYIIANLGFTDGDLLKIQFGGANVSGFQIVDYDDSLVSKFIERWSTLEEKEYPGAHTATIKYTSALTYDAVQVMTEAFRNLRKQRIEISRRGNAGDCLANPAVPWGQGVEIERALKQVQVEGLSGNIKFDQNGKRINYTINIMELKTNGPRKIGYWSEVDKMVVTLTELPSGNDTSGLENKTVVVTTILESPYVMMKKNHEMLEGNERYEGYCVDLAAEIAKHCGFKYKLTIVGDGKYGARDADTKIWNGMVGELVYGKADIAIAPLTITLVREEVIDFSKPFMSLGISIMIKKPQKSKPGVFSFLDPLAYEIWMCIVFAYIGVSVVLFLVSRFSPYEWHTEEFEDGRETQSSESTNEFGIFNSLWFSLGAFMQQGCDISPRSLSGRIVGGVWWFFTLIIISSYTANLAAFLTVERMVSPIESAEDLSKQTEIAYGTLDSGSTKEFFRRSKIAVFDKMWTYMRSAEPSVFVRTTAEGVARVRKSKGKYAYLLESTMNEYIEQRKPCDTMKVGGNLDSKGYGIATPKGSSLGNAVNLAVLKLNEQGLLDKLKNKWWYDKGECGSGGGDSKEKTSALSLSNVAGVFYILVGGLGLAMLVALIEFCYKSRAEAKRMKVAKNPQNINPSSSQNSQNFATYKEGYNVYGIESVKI
Chain of GluK2 (P42260 32-908): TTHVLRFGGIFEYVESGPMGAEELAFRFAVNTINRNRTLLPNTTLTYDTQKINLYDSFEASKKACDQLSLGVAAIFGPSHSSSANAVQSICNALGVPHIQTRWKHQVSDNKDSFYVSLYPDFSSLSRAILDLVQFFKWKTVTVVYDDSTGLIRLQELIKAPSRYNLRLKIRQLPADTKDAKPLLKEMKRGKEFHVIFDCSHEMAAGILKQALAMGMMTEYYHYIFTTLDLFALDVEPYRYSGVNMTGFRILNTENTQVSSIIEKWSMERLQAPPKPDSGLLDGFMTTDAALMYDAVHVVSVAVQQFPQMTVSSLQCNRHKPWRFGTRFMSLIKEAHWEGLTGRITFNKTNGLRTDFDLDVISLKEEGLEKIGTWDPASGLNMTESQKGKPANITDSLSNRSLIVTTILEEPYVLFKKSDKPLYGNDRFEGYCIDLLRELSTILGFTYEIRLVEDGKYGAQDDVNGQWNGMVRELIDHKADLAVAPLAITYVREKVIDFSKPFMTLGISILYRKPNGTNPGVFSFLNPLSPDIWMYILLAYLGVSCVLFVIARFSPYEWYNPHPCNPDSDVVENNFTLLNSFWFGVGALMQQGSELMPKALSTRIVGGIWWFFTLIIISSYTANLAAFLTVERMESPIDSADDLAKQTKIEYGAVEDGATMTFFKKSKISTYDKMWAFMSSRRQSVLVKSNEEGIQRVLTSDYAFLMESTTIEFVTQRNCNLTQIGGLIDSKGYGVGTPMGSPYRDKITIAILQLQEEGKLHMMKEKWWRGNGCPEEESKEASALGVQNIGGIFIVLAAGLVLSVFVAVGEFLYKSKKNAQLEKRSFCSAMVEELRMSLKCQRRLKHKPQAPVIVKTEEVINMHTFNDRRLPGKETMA

| Compound | AMPA pIC50 with SEM (in brackets) [1] | IC50 [1] [µM] | KA IC50, native iGluRs (synaptosomes) [2] [µM] | KA pIC50 with SEM (in brackets) [2] | NMDA pKi with SEM (in brackets) [3] | Ki [3] [µM] | Ki [4] [µM] | Ki [5] [µM] | Ki [6] [µM] | Ki [7] [µM] | Ki [8] [µM] |
| --- | --- | --- | --- | --- | --- | --- | --- | --- | --- | --- | --- |
| Cl.O=C(O)c1cc(-c2ccccn2)cc([C@H]2CCN[C@@H]2C(=O)O)c1 [5e, (2S,3R)-3-(3-Carboxy-5-(pyridin-2-yl)phenyl)pyrrolidine-2-carboxylic acid hydrochloride] | 4.40±0.05 | 40 | 20 | 4.71±0.05 | 5.42±0.01 | 3.8 | 19 | 55 | 20 ± 1.8 | > 100 | 6.4 ± 0.41 |
| Cl.O=C(O)c1cc(-c2cccnc2)cc([C@H]2CCN[C@@H]2C(=O)O)c1 [5f, (2S,3R)-3-(3-Carboxy-5-(pyridin-3-yl)phenyl)pyrrolidine-2-carboxylic acid hydrochloride] | 4.57±0.13 | 29 | 23 | 4.65±0.03 | 5.51±0.02 | 3.1 | 15 | 40 | 25 ± 1.2 | > 100 | 5.9 ± 0.62 |
| Cl.O=C(O)c1cc(-c2ccncc2)cc([C@H]2CCN[C@@H]2C(=O)O)c1 [5g, (2S,3R)-3-(3-Carboxy-5-(pyridin-4-yl)phenyl)pyrrolidine-2-carboxylic acid hydrochloride] |  | 27 | 25 | 4.61±0.05 | 5.76±0.01 | 1.7 | 12 | 33 | 22 ± 2.3 | > 100 | 6.5 ± 0.92 |
| Cl.O=C(O)c1cc(-c2cncnc2)cc([C@H]2CCN[C@@H]2C(=O)O)c1 [5h, (2S,3R)-3-(3-Carboxy-5-(pyrimidin-5-yl)phenyl)pyrrolidine-2-carboxylic acid hydrochloride] | 4.30±0.13 | 59 | >100 |  | 4.98±0.01 | 10 | 22.7 | 82.9 | 100 | 100 | 13 ± 0.17 |
| Cl.O=C(O)c1cc(-c2cnc(O)nc2)cc([C@H]2CCN[C@@H]2C(=O)O)c1 [5i, (2S,3R)-3-(3-Carboxy-5-(2-hydroxypyrimidin-5-yl)phenyl)pyrrolidine-2-carboxylic acid hydrochloride] | 4.92±0.13 | 13 | >100 |  | 5.39±0.03 | 4.1 | 10 | 56 | 76 ± 1.8 | > 100 | 16 ± 0.98 |
